Most compounds without a hit are left out; they make up all but 3.3% or so of the library.
Measles CPE: protection of cells from measles virus; Measles virus-infected cells, CPE protection, absorbance; 140,000 tested, 1.5% active; protection (pct of control), % at 4 µM; in the data active = protection mostly above about 24%, no sharp cut-off; inactive = mostly below about 26%
IL1B NFkB inh: blocks IL-1B driven NFkB nuclear translocation in HUVEC cells | HUVEC IL-1B NFkB p65 nuclear translocation imaging | inhibition, % at 2 µM | 94,000 tested, 0.43% active | AID 796;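 active = inhibition above about 30% together with a positive call from visual inspection of the well image, limit read from the data; inconclusive = inhibition above a set limit but visual check negative; inactive = inhibition not above a set limit, visual check negative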;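 also: nuclear over cytoplasmic p65 intensity ratio measured by imaging; 0% = IL-1B stimulated DMSO wells and 100% = unstimulated DMSO wells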
IL1B cytotox: toxic to HUVEC cells under IL-1B stimulation | HUVEC cell count loss, Hoechst imaging, IL-1B stimulated | 94,000 tested, 0.41% active | AID 845 | cell count reduction, % at 2 µM;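 active = cell count reduction more than 3 SD above the screen-wide mean, cut at about 70% in these data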;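 also: normalized per plate to untreated control cells as the no-loss baseline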
HIV Rev-RRE inh: disrupts HIV-1 Rev binding to RRE RNA; AID 704; Rev peptide-RRE RNA binding, FRET; 97,000 tested, 0.79% active; inhibition, % at 8 µM; P05866;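 active = inhibition above the screen-wide mean plus 3 SD, cut at about 35% in these data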;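 also: 0% = median DMSO wells and 100% = median Neomycin B control wells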
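assay system = Cy5-tagged RRE RNA duplex with fluorescein-tagged Rev peptide | incubation = 5 + 15 min at 25 °C | also added = labelled Rev peptide | measure = % inhibition of FRET ratio versus controls | benchmarks = DMSO wells as 0% and neomycin B wells as 100% inhibition | measured by = FRET fluorescence readout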
IL1B NFkB pot: enhances IL-1B driven NFkB nuclear translocation | HUVEC IL-1B NFkB p65 nuclear translocation imaging | activation, % at 2 µM | 94,000 tested, 0.3% active | AID 819;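 active = activation above 40%, about the mean plus 3 SD, also judged a hit on visual image review; inconclusive = activation above 40% but not a hit on visual review; inactive = activation not above 40% and no visual hit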;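 also: percent activation is computed from the nuclear over cytoplasmic p65 intensity ratio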
FAK blocker: inhibitors of human focal adhesion kinase | Q05397 | biochemical FAK kinase activity assay | inhibition, %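 (tested at 7 µM)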 | 97,000 tested, 0.84% active; in the data active = inhibition above about 19%;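 also: 0% = DMSO and 100% = reference compound high control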
Target sequence (Q05397 whole entry, looked up): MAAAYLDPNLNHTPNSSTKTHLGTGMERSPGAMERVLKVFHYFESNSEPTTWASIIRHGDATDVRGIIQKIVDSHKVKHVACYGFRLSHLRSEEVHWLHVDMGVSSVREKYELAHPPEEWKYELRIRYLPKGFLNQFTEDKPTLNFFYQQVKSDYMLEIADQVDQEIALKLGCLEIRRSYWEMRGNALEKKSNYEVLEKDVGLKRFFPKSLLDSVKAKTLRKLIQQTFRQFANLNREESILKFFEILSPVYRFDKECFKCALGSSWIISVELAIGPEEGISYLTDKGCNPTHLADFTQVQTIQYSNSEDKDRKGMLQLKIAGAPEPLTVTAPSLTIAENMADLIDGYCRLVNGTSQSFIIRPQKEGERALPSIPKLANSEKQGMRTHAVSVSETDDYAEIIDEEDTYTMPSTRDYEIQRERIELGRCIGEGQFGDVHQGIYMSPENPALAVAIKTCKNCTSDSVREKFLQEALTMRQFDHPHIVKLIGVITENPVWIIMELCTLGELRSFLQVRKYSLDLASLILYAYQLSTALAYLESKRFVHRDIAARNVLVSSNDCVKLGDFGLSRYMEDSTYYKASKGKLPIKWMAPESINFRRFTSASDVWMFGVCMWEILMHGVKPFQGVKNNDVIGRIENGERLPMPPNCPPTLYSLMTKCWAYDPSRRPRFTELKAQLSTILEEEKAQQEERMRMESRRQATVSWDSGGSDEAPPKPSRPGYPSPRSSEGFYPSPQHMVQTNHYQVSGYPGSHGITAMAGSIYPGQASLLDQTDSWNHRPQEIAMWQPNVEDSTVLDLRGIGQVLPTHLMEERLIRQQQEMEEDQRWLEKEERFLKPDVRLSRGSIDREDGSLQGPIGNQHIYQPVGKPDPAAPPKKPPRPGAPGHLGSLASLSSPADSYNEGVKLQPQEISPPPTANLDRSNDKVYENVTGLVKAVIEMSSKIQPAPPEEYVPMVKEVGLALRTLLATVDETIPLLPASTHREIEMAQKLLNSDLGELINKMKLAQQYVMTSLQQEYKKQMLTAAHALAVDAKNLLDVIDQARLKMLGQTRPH
* = called active by the depositor; ? = inconclusive; . = not tested or not shown; [ ] = dose if it differs, or a comment.

SMILES	Measles CPE	IL1B NFkB inh	IL1B cytotox	HIV Rev-RRE inh	IL1B NFkB pot	FAK blocker
Cc1ccc(NC(=O)CN(C)C(=O)COc2cccc3cccnc23)cc1	3.8	.	.	.	.	.
COc1cc(C2NC(=O)NC(C)=C2C(=O)OCc2ccccc2)ccc1O (stereo not given)	16.4	.	.	.	.	.
CCSc1nc(N)c2c3c(sc2n1)CN(C)CC3	43.8*	.	.	.	.	.
O=C(NCCc1ccccc1)C1CCCN1C(=O)Nc1ccc(F)cc1 (stereo not given)	28.6*	.	.	.	.	.
Nc1c(C(=O)C2CC2)sc2nc(-c3cccs3)cc(C(F)(F)F)c12	4.3	16.2	-7.8	107.3*[fluorescence artefact?]	-16.2	-0.9
CN(Cc1ccccc1)c1ncnc2c1cnn2-c1ccccc1	11.3	4.3	-89.3	7.6	-4.3	0.6
O=C1c2cccc3cccc(c23)C(=O)N1c1ccncc1	23.4*	10.6	-0.9	5.0	-10.6	0.1
CCCCC[n+]1ccn(-c2nc3ccccc3nc2[N-]S(=O)(=O)c2ccc(C)cc2)c1	2.0	98.5*	82.3*	4.7	-98.5	-8.3
N#Cc1c(NC(=O)COC(=O)c2ccc(S(=O)(=O)N3CCCC3)cc2)sc2c1CCCCC2	4.8	.	.	.	.	.
CC(=O)Nc1ccc(NCN2C(=O)[C@@H]3[C@H]4CC[C@H](C4)[C@@H]3C2=O)cc1	15.9	.	.	.	.	.
COc1cccc(NC(=O)CCSc2ccc(C)cc2)c1	14.1	.	.	.	.	.
O=C(CSc1ncnc2sc3c(c12)CCCC3)c1ccco1	45.9*	-22.2	-4.9	6.8	22.2	8.1
Cn1c(=O)c2c(nc(SCCN3CCCCC3)n2Cc2ccccc2)n(C)c1=O	76.1*	-20.2	-40.9	4.9	20.2	-1.1
Cc1cccc2sc(NC(=O)c3ccc(NS(=O)(=O)c4cccs4)cc3)nc12	4.1	.	.	.	.	.
Cc1ccc(NS(=O)(=O)c2ccc(Cl)c(NC(=S)NC(=O)C3CCCCC3)c2)cc1Cl	36.1	.	.	.	.	.
CCNC(=O)c1ccc2c(c1)C1C3CCC(C3)C1C(c1ccccc1)N2 (stereo not given)	10.4	.	.	.	.	.
CCN(CC)c1ccc(NC(=O)CN2CCN(c3nc(C)cc(C)n3)CC2)cc1	4.5	.	.	.	.	.
CCOC(=O)N1CCN(C(=O)CSCC(=O)Nc2nc(-c3ccc(-c4ccccc4)cc3)cs2)CC1	44.3*	2.4	-27.1	3.9	-2.4	2.0
O=C(CN1CCN(S(=O)(=O)c2ccc(Br)cc2)CC1)N/N=C/c1cccnc1	6.7	.	.	.	.	.
O=c1c(Cl)c(NCc2ccccc2)cnn1C12CC3CC(CC(C3)C1)C2	4.0	.	.	.	.	.
C=CCN1C(=O)C2(NNc3ccccc3O2)c2ccccc21 (stereo not given)	4.5	-7.5	-6.6	69.3*	7.5	-0.4
N/C(=N\OC(=O)CCCN1C(=O)c2ccccc2C1=O)c1ccc(Cl)cc1	40.9*	0.7	-38.5	10.3	-0.7	-0.8
CNc1oc(-c2cccc3ccccc23)nc1C#N	5.3	3.1	5.6	10.1	-3.1	7.1
Cc1ccc(C(C(=O)Nc2ccc3c(c2)OCO3)N(C)C(=O)/C=C\c2ccc3c(c2)OCO3)cc1 (stereo not given)	19.4	.	.	.	.	.
Cc1cc(/C=C(\C#N)C(=O)OCC(=O)Nc2ccc(OC(F)F)cc2)c(C)n1CC(C)C	12.2	.	.	.	.	.
SMILES	Measles CPE	IL1B NFkB inh	IL1B cytotox	HIV Rev-RRE inh	IL1B NFkB pot	FAK blocker
CCC(=O)N1CCN(c2nc3ccccc3s2)CC1	2.8	36.8*	18.6	4.5	-36.8	0.2
O=C(NC1CCCC1)C(c1ccccc1)N(C(=O)c1ccno1)c1ccccc1 (stereo not given)	8.5	46.0*	73.1*	0.7	-46.0	-1.4
O=C(NCc1ccccc1)c1cnsn1	3.7	-14.8	89.3*	3.6	14.8	-4.0
CCCC1=C([O-])C2N=CC=CC2=[N+](c2ccccn2)C1=O (stereo not given)	7.2	.	.	.	.	.
Cc1cccc(N=c2oc3cc(O)ccc3cc2C(N)=O)c1	7.8	11.9	-6.6	46.9*	-11.9	11.4
COC(=O)c1cc2ccc(OC)c(OC)c2c(=O)s1	24.3*	13.7	-43.4	3.2	-11.9	-4.0
COc1ccc(-c2[nH]c(-c3ccc(C(=O)O)cc3)nc2-c2ccccc2)cc1	2.7	64.3*	10.9	-0.8	-64.3	1.7
CCN(C(=O)CSc1nnc2c3ccccc3n(CC)c2n1)C1CCS(=O)(=O)C1 (stereo not given)	22.7	.	.	.	.	.
O=C(Cc1ccc2c(c1)OCCO2)N1CCN(S(=O)(=O)c2cccc(C(F)(F)F)c2)CC1	23.5	.	.	.	.	.
CN(Cc1cccc(Cl)c1Cl)c1ccc(S(=O)(=O)N2CCCCC2)cc1[N+](=O)[O-]	17.7	.	.	.	.	.
O=C(Nc1ccc2c(c1)OCO2)c1cccc(F)c1	5.3	11.6	89.8*	9.9	-11.6	-0.9
COc1cc(S(=O)(=O)NC(C)C)ccc1Cl	32.7*	5.7	-7.9	-2.0	-5.7	-2.4
Cn1c(=O)c2c(nc(SCCN3CCOCC3)n2Cc2cccc3ccccc23)n(C)c1=O	98.2*	-20.0	-4.8	5.6	20.0	-2.3
CN1CCc2c1nc1ccccc1c2N=C1CCCN1Cc1ccccc1	4.4	.	.	.	.	.
CCOC(=O)C1CCCN(C(=O)c2ccc3c(=O)n(CCOC)c(=S)[nH]c3c2)C1 (stereo not given)	27.9*	-4.8	18.5	2.7	4.8	8.1
CCc1ccc(N(CC(=O)Nc2nc3ccc(C)cc3s2)S(=O)(=O)c2c(C)noc2C)cc1	3.9	-5.8	4.8	14.2	5.8	1.5
COc1ccc(NC(=O)C2CCN(S(C)(=O)=O)CC2)cc1	4.2	42.5*	-129.8	6.9	-42.5	-0.6
COc1ccc(N=Cc2nc(-c3ccco3)oc2O)cc1	16.4	-7.6	-66.2	-2.4	7.6	2.0
O=C(COc1ccc(/C=N/NC(=O)C(=O)N2CCCCCC2)cc1)Nc1ccccc1Cl	8.5	.	.	.	.	.
Cc1c(Br)c([N+](=O)[O-])nn1CC(=O)Nc1c(C)n(C)n(-c2ccccc2)c1=O	6.4	.	.	.	.	.
N#Cc1ccc(CNc2cnccn2)cc1	17.7	-0.8	93.7*	-4.0	0.8	-7.0
Cc1ccc(-n2nnnc2-c2nc3ccccc3s2)cc1	7.0	.	.	.	.	.
O=C(O)/C=C/C(=O)Nc1ccc(SC(F)(F)F)cc1	10.1	.	.	.	.	.
O=C(Nc1cnn(Cc2ccccc2)c1)NC12CC3CC(CC(C3)C1)C2	23.1*	-7.3	-13.9	0.3	7.2	-0.1
Cc1ccc(NC(=O)CSc2nnc3n2CCCCC3)cc1	5.5	.	.	.	.	.
CCN(c1ccc(C)c(C)c1)S(=O)(=O)c1ccc2c(c1)CCN2C(=O)CCC(=O)O	4.4	-53.7	-12.2	-0.4	53.7*	6.8
Cc1cc(C)nc(N/C(=N\S(=O)(=O)Cc2ccccc2)Nc2ccccc2Br)n1	21.1	.	.	.	.	.
O=C(NCc1ccccc1)c1cc(-c2cccs2)on1	2.1	-19.8	-51.0	4.9	19.8	0.2
O=C(C1CC1)N1CCN(c2nc3ccccc3s2)CC1	4.0	-2.4	33.3	4.7	2.4	5.0
CCCC(=O)N1CCN(c2ccc(NC(=O)c3cc4ccccc4o3)cc2)CC1	60.3*	-8.1	-12.6	2.2	8.1	2.6

Source: PubChem
